Source: PubChem BioAssay (The Scripps Research Institute Molecular Screening Center)
The list is not random: actives were taken first. Their share in the collection is about 3.5%.
SIAE inh: human SIAE inhibition, primary screen; 370,000 tested, 0.69% active; inhibition, % at 9.66 µM; SIAE FP-Rh probe binding, fluorescence polarization;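 active = inhibition above a cutoff: mean of compounds within the control limits plus 3 SD of those, cut at about 17% in these data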
Target sequence (Q9HAT2 whole entry, looked up): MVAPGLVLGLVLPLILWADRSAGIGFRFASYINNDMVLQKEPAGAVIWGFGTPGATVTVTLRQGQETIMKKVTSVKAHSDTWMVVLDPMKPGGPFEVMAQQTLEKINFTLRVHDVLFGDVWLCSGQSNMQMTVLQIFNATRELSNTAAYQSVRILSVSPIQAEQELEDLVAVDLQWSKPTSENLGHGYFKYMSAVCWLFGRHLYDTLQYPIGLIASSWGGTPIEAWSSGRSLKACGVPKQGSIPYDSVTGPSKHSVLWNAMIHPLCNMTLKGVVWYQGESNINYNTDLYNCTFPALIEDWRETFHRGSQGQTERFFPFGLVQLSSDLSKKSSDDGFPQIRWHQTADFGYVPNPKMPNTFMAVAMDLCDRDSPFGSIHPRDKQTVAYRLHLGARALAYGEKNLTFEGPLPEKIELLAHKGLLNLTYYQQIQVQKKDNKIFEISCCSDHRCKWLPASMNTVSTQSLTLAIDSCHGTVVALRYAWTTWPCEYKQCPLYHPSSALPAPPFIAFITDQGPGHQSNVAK
mABHD4 FP: ABHD4 (mouse) inhibition, primary FP screen; purified mABHD4, FP-Rh probe fluorescence polarization; Q8VD66; 370,000 tested, 0.54% active; AID 720543; inhibition, % at 8.92 µM;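 active = inhibition exceeding the mean over every tested compound plus 3 SD, cut at about 30% in these data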
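assay system = mABHD4 protein | compound dosing = single nominal dose of 8.92 µM, 0.89% DMSO final | read-out basis = percent inhibition of probe binding, normalized to plate controls | schedule = Enzyme–compound pre-incubation 45 min, then probe 60 min, both 25 °C | detection = fluorescence polarization, excitation 525 nm, emission 598 nm, BODIPY TMR filters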
TCR-CD3 inh: blocks the human TCR-CD3 interaction. inhibition, % at 9.4 µM. AID 651800. TAMRA-labeled TCR probe fluorescence, biochemical. 360,000 tested, 0.37% active; in the data active = inhibition above about 19%;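 note: recombinant mutant TCR 2C K166C tagged with TAMRA read by polarization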
rCAG RNA binder: r(CAG) repeat RNA binding | TO-PRO-1 dye displacement fluorescence | inhibition, % at 3 µM | 370,000 tested, 1.3% active | AID 651821;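 active = inhibition above the plate cutoff, the mean of all test compounds on that plate plus 3 SD, cut at about 35% in these data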;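 note: higher means more dye released from RNA so lower well fluorescence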
PRMT1 FP inh: PRMT1 (human) inhibition, primary screen; 370,000 tested, 1.3% active; inhibition, % at 2.79 µM; recombinant PRMT1, activity-based probe fluorescence polarization; AID 652257; Q99873;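 active = inhibition above about 21% made by adding two undisclosed values, limit read from the data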
HTRA1 inh: blocks human HTRA1 serine peptidase; 340,000 tested, 0.5% active; inhibition, % at 5.96 µM; recombinant HTRA1, FP-rhodamine activity-based probe, fluorescence polarization; Q92743; AID 504803; in the data active = inhibition above about 36%
PRMT1 inh conf: confirmation of human PRMT1 inhibitors; shares compounds with PRMT1 FP inh; recombinant His-PRMT1, activity-based probe fluorescence polarization; inhibition, % at 2.79 µM; 3,300 tested, 42% active;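 active = mean inhibition across replicates above the hit cutoff derived for the earlier primary screen, cut at about 22% in these data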
Hits are given with their value; . = inactive; / = no result shown.

SMILES	SIAE inh	mABHD4 FP	TCR-CD3 inh	rCAG RNA binder	PRMT1 FP inh	HTRA1 inh	PRMT1 inh conf
CC(=O)N1CCN(c2ccc(NC(=O)c3ccc4c(c3)OCO4)cc2)CC1	.	.	.	.	.	.	/
CCOC(=O)N1CCC(NC(=O)C2CCN(C(=O)N3CC(C)Oc4ccc(C)cc43)CC2)CC1 (stereo not drawn)	.	.	.	.	.	.	/
CCn1cnc2cc(NCc3ccc(N(C)C)cc3)ccc21	.	.	.	.	.	.	/
O=C(O)c1cccc2c1C(=O)c1ccc(N3CCCC3)cc1S2(=O)=O	.	.	.	.	27	.	30
Cc1ccc(C)c(NC(=O)C2C3C=CC(O3)C2C(=O)O)c1 (stereo not drawn)	.	.	.	.	79	.	38
COc1cccc(CNC2CCC23CCC(C)CC3)c1 (stereo not drawn)	.	.	/	/	.	/	/
CCc1ccc(S(=O)(=O)Nc2ccc(O)c3ccccc23)cc1	.	.	.	.	.	.	/
CCN=C1SC(CC(=O)NCCc2ccc(OC)cc2)C(=O)N1CC (stereo not drawn)	.	.	.	.	31	.	.
COc1ccc(Cn2cc(CN3[C@@H](CC(C)C)COc4ccc(Cl)cc4S3(=O)=O)nn2)cc1	.	.	/	.	.	/	/
CC[N+]1(C)CCC(O)(/C=C/c2ccccc2)C(C(=O)/C=C/c2ccccc2)C1 (stereo not drawn)	.	.	.	.	68	.	49
CCC1C(=O)N=C(SCC(=O)Nc2cccc3ccccc23)NC1=O (stereo not drawn)	.	.	.	.	.	.	/
COc1ccc(C(=S)N2CCN(C)CC2)cc1Br	.	.	.	.	.	.	/
COc1ccc2c3c(ccc2c1)C(=O)/C(=C/O)CC3	.	.	.	.	29.6	37.9	24.2
NC(=O)C1CCN(c2ccnc(Cl)n2)CC1	.	.	/	/	.	/	/
O=C(O)c1cccc(S(=O)(=O)NCC(=O)N2CCN(c3ccccn3)CC2)c1	.	.	/	.	.	/	/
COC(=O)c1cc2c(c3c4cc(C)ccc4n(C(=O)c4ccccc4)c13)C(=O)N(Cc1ccccc1)C2	.	.	.	.	.	/	/
Cc1ccc(-n2c(CCC(=O)O)ccc2-c2cccs2)cc1C	.	.	.	.	32	.	.
COc1c(O)cccc1[C@@H](O)C1CCN(CCc2ccc(F)cc2)CC1	.	.	.	.	36	.	.
Cc1cc(C)c(C)c(S(=O)(=O)N2C(=S)NC(=O)C2C(C)C)c1C (stereo not drawn)	.	.	.	.	28.5	.	.
COc1cc2cc(CN(Cc3nnnn3Cc3ccco3)C3CCCCC3)c(=O)[nH]c2cc1OC	.	.	.	.	29.2	.	.
S=c1[nH]c2cnc(Cl)nc2[nH]1	.	.	.	.	43	.	34
CC(C)(C)OC(=O)C1[C@H](O)C=CC[C@H]1S(=O)c1ccccc1 (stereo partly drawn)	.	.	/	/	.	/	/
C=CCN1C(=O)N/C(=C/c2ccc(C)o2)C1=O	.	.	.	.	63	.	29
COc1cc(OC)cc(-c2nc(-c3ccccc3OC)no2)c1	.	.	.	.	.	.	/
CCC(=O)Nc1ncc2c(n1)CC(c1ccco1)CC2=O (stereo not drawn)	.	.	.	.	41	.	.
SMILES	SIAE inh	mABHD4 FP	TCR-CD3 inh	rCAG RNA binder	PRMT1 FP inh	HTRA1 inh	PRMT1 inh conf
Cc1cccc2sc(NNC(=O)c3ccc4c(c3)OCCO4)nc12	.	.	.	.	28	.	.
O=C(O)c1ccc(NC(=O)c2cccc(S(=O)(=O)Nc3ccc(C(=O)O)cc3)c2)cc1	.	.	.	.	.	.	/
CC(=O)Nc1ccc2c(=O)n(-c3ccccc3)sc2c1	.	.	.	.	86.0	.	90.9
Cc1ccc(NN2C(=O)C=C(c3ccccc3)C2=O)cc1	.	.	.	.	35.3	/	.
Nc1ccc2nc(-c3ccccc3)cnc2c1	.	.	.	.	30.8	.	32.6
COC(=O)c1ccc(CSc2nc3c(cnn3-c3ccc(F)cc3)c(=O)[nH]2)o1	/	/	/	/	/	.	/
CCN=C1SC(CC(=O)NCCc2ccc(OC)c(OC)c2)C(=O)N1CC (stereo not drawn)	.	.	.	.	32	.	.
O=C(CCN1CCCC1Cc1ccccc1)c1ccc2c(c1)OCCO2 (stereo not drawn)	.	.	.	.	37	.	40
Cc1cc(C)cc(C(=O)OCCCN(C)C2CN(Cc3cn(Cc4ccc([N+](=O)[O-])cc4)nn3)S(=O)(=O)C2)c1 (stereo not drawn)	.	.	/	.	.	/	/
CCOC(=S)SCc1cn2ccc(C)cc2n1	.	.	.	.	42	.	26
CCOc1cccc(/C=N\NC(=O)Cc2cccs2)c1O	.	.	/	.	.	/	/
C#CCN1CC(N(C)CCOC(=O)c2cccs2)CS1(=O)=O (stereo not drawn)	.	.	/	.	.	/	/
CC(C)(C)C(=O)OC12CCCN(C1)/C(=C/c1ccc(Cl)cc1)C2 (stereo not drawn)	.	.	/	.	.	/	/
Cc1ccc(NC(=O)C2C3C=CC(O3)C2C(=O)O)c(C)c1 (stereo not drawn)	.	.	.	.	37	.	.
COc1ccc(NC(=O)N2CCC(c3nc4ccc(Cl)cc4[nH]3)CC2)cc1OC	.	.	/	.	.	/	/
COc1cc(N=c2ssnc2Cl)cc(OC)c1	.	.	.	.	63.4	.	91.9
O=S(=O)(Nc1ccc(-c2csc(-c3ccccc3)n2)cc1)c1ccccc1	.	.	.	.	.	.	/
CNc1nc(N)c([N+](=O)[O-])c(Nc2ccccc2)n1	.	.	/	/	.	/	/
COC(=O)[C@]12C[C@H](CC(=O)NCc3cccs3)C(=O)N(Cc3ccc4c(c3)OCO4)C1=C[C@H](C(C)C)O[C@@H]2C1CC1	.	.	/	.	.	/	/
S=c1[nH]c2nc(Cl)c(Cl)nc2[nH]1	.	.	.	.	.	.	/
COc1ccc(-c2cc(NC(=O)Cc3c[nH]c4ccccc34)ccc2Nc2cccnc2)c(OC)c1	.	.	.	.	.	/	/
O=C(Nc1ccccc1N1CCOCC1)c1ccccc1NS(=O)(=O)c1ccc(F)cc1	.	.	.	.	.	.	/
N#CC1=C2SCN(c3ccc(F)cc3)CN2C(=O)CC1c1cccc(F)c1 (stereo not drawn)	.	.	.	.	27.5	.	60.6
O=C(COC(=O)CNC(=O)c1ccco1)Nc1ncc(Cl)cc1Cl	.	.	.	.	35	.	.
CC1=CC(=O)c2ccccc2C1=O	.	.	.	.	.	.	/
SMILES	SIAE inh	mABHD4 FP	TCR-CD3 inh	rCAG RNA binder	PRMT1 FP inh	HTRA1 inh	PRMT1 inh conf
O=[N+]([O-])c1cccc(C(=S)N2CCN(c3ccccc3)CC2)c1	.	.	.	.	35	.	.
CCN(CC)C(=O)CSc1nnc2nnc3cc(OC)ccc3n12	.	.	.	.	29.3	/	26.5
CSc1nnc(N2C(=O)C(O)=C(C(=O)c3ccco3)C2c2ccc(F)cc2)s1 (stereo not drawn)	.	.	.	.	43.5	.	.
O=C(CC(c1ccco1)S(=O)(=O)c1ccccc1)c1ccc(F)cc1 (stereo not drawn)	.	.	.	.	28	.	22
Fc1cccc(/C=C2\CCCC3=C2NC(=S)NC3c2cccc(F)c2)c1 (stereo not drawn)	.	.	.	.	64	.	.
C/C(N)=C(/C#N)C(=O)CSc1nc2ccc(C)cc2[nH]1	.	.	.	.	26	.	.
